Data set [1] deals with Mus musculus. Put plainly: Antiinflammatory activity in C57BL/6 mouse assessed as inhibition of zymosan-induced TNFalpha production in cell-free supernatant of knee joint synovial washes at 7 mg/kg, po administered 1 hr prior to zymosan challenge measured at 6 to 24 hrs by sandwich ELISA method. In kind it is functional, organism-based. The method in brief: (§1)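 Male C57BL/6 mice (18−22 g), fasted overnight, dosed orally (in filtered water, 200 μL) or i.p. 1 h before i.a. zymosan (500 μg in 25 μL saline) into left knee; contralateral knee got vehicle. Synovial cavity washed twice with 150 μL PBS/10 mM EDTA at 6 and 24 h; washes spun 400g 10 min, 4 °C. Cytokines measured by sandwich ELISA, LTB4/PGE2 by EIA (pg/mL); six mice/group, two experiments.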

Data set [2] deals with Mus musculus. Put plainly: Antiinflammatory activity in C57BL/6 mouse assessed as inhibition of zymosan-induced neutrophil migration in articular cavity at 7 mg/kg, po administered 1 hr prior to zymosan challenge measured at 6 hrs relative to control. In kind it is functional. Conditions: C57BL/6, po. In outline:
(§2)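 Male C57BL/6 mice, fasted overnight, dosed orally (vehicle saline/water, 200 μL) or i.p. 1 h before zymosan (500 μg in 25 μL saline, i.a., left knee). Knee swelling measured as change in transverse diameter from basal by digital caliper (mm). Synovial washes (PBS/EDTA) counted on a particle counter; differentials from May-Grünwald-Giemsa cytospins, cells ×10^5/cavity. Sampled at 6 and/or 24 h; seven mice/group.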

Data set [3] can be described thus: Cytotoxicity against mouse J774A.1 cells assessed as cell viability at 0.01 to 100 uM after 20 hrs by Alamar Blue assay relative to control. In kind it is toxicity, J774.A1. The note with it: read-out: Activity. The method in brief:
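J774A.1 cells at 2.5 × 10^5 cells/well, 24 h pre-incubation at 37 °C, 5% CO2; fresh medium with or without Tween 20 (3%) or compound (0.01−100 μM), quadruplicate; 20 h incubation, then Alamar Blue added for 4 h; fluorescence read at ex 555/em 585 nm.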
A general note: Alamar Blue is a resazurin reagent that responds to reducing activity.

The test system of data set [4] is Mus musculus. Put plainly: Antiinflammatory activity in C57BL/6 mouse assessed as inhibition of zymosan-induced neutrophil migration in articular cavity at 7 mg/kg, po administered 1 hr prior to zymosan challenge measured at 24 hrs relative to control. In kind it is functional. Conditions: C57BL/6, po. The method in brief: as §2
Data set [5] concerns J774.A1. Briefly: Antiinflammatory activity in mouse J774A.1 cells assessed as inhibition of zymosan and IFNgamma-induced iNOS expression at 1 to 10 uM preincubated for 1 hr followed by zymosan and IFNgamma addition measured after 24 hrs by Western blot analysis. It is filed as functional, cell-based. The method in brief:
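J774A.1 cells in six-well plates pretreated 1 h (0.1−10 μM) before zymosan (10 μg per 10^5 cells) and/or IFN-γ (25 U/mL) for 24 h. Lysates (Tris/NaCl/MgCl2/0.5% NP40 with protease inhibitors); 30 μg protein run on 7.5% SDS-PAGE, transferred to PVDF, probed for COX-2, iNOS and α-tubulin.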
For orientation: A western blot detects proteins with antibodies after separation by electrophoresis.

In data set [6] the test system is Mus musculus. Briefly: Antiinflammatory activity in C57BL/6 mouse assessed as inhibition of zymosan-induced infiltration of inflammatory cells into synovial tissue at 7 mg/kg, po administered 1 hr prior to zymosan challenge measured at 6 to 24 hrs by hematoxylin and eosin staining-based optical microscopy. It is filed as functional, organism-based. The method in brief:
(§3)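 Mice dosed orally or i.p. 1 h before i.a. zymosan (500 μg/cavity) or saline. Whole knees taken at 6 and 24 h from six mice, fixed in 10% formalin 48 h, decalcified in 10% EDTA/PBS 1−2 weeks, paraffin-embedded. 5 μm sections H&E-stained and examined by light microscopy. Parameter scores summed into an arthritis index; means ± SEM, two experiments.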

Data set [7] in a line: Cytotoxicity against C57BL/6 mouse neutrophils assessed as cell viability at 100 uM after 2 hrs by lactate dehydrogenase assay relative to control. In kind it is toxicity, Neutrophil. The note with it: read-out: Activity. In outline:
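Bone-marrow neutrophils from C57BL/6 mice, Percoll-purified (65%/72% interface, ~85-90% purity), plated at 1 × 10^5 cells/well; fresh medium with or without Tween 20 (3%) or compound (0.01−100 μM), quadruplicate; 2 h incubation. LDH released into supernatant measured, 20−30 min at room temperature, stopped with 1 N HCl; absorbance 490 nm minus 690 nm background.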

Data set [8] has as its system Mus musculus. Put plainly: Antiinflammatory activity in C57BL/6 mouse assessed as inhibition of zymosan-induced IL-1beta production in cell-free supernatant of knee joint synovial washes at 7 mg/kg, po administered 1 hr prior to zymosan challenge measured at 6 to 24 hrs by sandwich ELISA method. It is filed as functional, organism-based. The method in brief:
as §1

For data set [9], the system named is Mus musculus. Briefly: Antiinflammatory activity in C57BL/6 mouse assessed as inhibition of zymosan-induced CXCL1/KC production in cell-free supernatant of knee joint synovial washes at 7 mg/kg, po administered 1 hr prior to zymosan challenge measured at 6 to 24 hrs by sandwich ELISA method. It is filed as functional, organism-based. The method in brief:
as §1
A general note: An ELISA detects its analyte on a solid surface through an enzyme-linked reagent.

For data set [10], the system named is J774.A1. Put plainly: Antiinflammatory activity in mouse J774A.1 cells assessed as inhibition of zymosan and IFNgamma-induced IL6 production in cell-free supernatant at 0.1 to 10 uM preincubated for 1 hr followed by zymosan and IFNgamma addition measured after 24 hrs by sandwich ELISA. In kind it is functional, cell-based. The method in brief: (§4)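 J774A.1 macrophages (1 × 10^5/well, RPMI/10% FBS) adhered 24 h, preincubated 1 h with compound (0.1−10 μM) or dexamethasone (1 μM), then stimulated with zymosan (10 μg per 10^5 cells) and/or IFN-γ (25 U/mL) for 24 h. Supernatant IL-6 by sandwich ELISA; nitrite by Griess reaction at 540 nm. Quadruplicate wells, two experiments.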

Data set [11] has as its system Mus musculus. Put plainly: Antiinflammatory activity in C57BL/6 mouse assessed as inhibition of zymosan-induced total leukocyte accumulation in articular cavity at 7 mg/kg, po administered 1 hr prior to zymosan challenge measured at 24 hrs. It is filed as functional, organism-based. In outline:
as §2

In data set [12] the test system is Mus musculus. Briefly: Antiinflammatory activity in zymosan-induced C57BL/6 mouse pleurisy model assessed as reduction in protein extravasation in thoracic cavity at 10 to 50 mg/kg, po administered 1 hr prior to zymosan challenge measured after 4 hrs. It is filed as functional, organism-based. The method in brief:
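Oral pretreatment 1 h before intrathoracic zymosan (100 μg/cavity in 100 μL saline). Cavities washed at 4 h with 1 mL PBS/10 mM EDTA. Total leukocytes counted on a particle counter, differentials from May-Grünwald-Giemsa cytospins (×10^6/cavity). Supernatant after 400g 10 min assayed for total protein by Bradford.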

Data set [13] concerns J774.A1. Briefly: Antiinflammatory activity in mouse J774A.1 cells assessed as inhibition of zymosan and IFNgamma-induced nitric oxide production at 10 uM preincubated for 1 hr followed by zymosan and IFNgamma addition measured after 24 hrs by colorimetric Griess test. In kind it is functional, cell-based. The method in brief:
as §4

Data set [14] deals with Mus musculus. Put plainly: Antiinflammatory activity in C57BL/6 mouse assessed as inhibition of zymosan-induced mononuclear cells migration in articular cavity at 7 mg/kg, po administered 1 hr prior to zymosan challenge measured at 6 to 24 hrs. In kind it is functional, organism-based. The method in brief:
as §2

Data set [15] has as its system Mus musculus. Put plainly: Antiinflammatory activity in C57BL/6 mouse assessed as inhibition of zymosan-induced bleeding in synovial tissue at 7 mg/kg, po administered 1 hr prior to zymosan challenge measured at 6 to 24 hrs by hematoxylin and eosin staining-based optical microscopy. It is filed as functional, organism-based. In outline: as §3
Data set [16] deals with Mus musculus. Briefly: Antiinflammatory activity in C57BL/6 mouse assessed as inhibition of zymosan-induced total leukocyte recruitment in synovial cavity at 0.7 to 70 mg/kg, po administered 1 hr prior to zymosan challenge measured after 6 to 24 hrs by particle counting method. In kind it is functional, organism-based. The method in brief:
as §2

Active and inactive are the calls of the source. The rule behind the calls is not given here. Bounds are passed on as bounds.

1 compound from ChEMBL document CHEMBL3853307, “Anti-inflammatory Effect of Methyl Gallate on Experimental Arthritis: Inhibition of Neutrophil Recruitment, Production of Inflammatory Mediators, and Activation of Macrophages” (J Nat Prod, 2016) can be followed below.

One may read the inhibition in vivo as the relative decrease from the control value, in per cent.

For the compound `COC(=O)c1cc(O)c(O)c(O)c1` [GALLIC ACID METHYL ESTER], the inhibition result in the data set on Mus musculus [1], in the data set on J774.A1 [5], in the data set on Mus musculus [6], with Mus musculus [8], with Mus musculus [9] and in the data set on J774.A1 [10] was “Active” throughout. Moreover, the inhibition result in the data set with Mus musculus [11], in the data set with J774.A1 [13], in the data set on Mus musculus [14], with Mus musculus [15] and with Mus musculus [16] was “Active” throughout. Further, the inhibition in vivo at 7 mg/kg turned out to be 64% with Mus musculus [2] and 74% with Mus musculus [4]. Further, in data set [3], the viability at 20 h, up to 100 µM is not below 95%. In addition, the viability at 2 h, 100 µM in data set [7] was not below 92%. In the data set on Mus musculus [12], the outcome was Active.
